{"source": "ChEMBL document CHEMBL3526029", "about": "“Disposition and metabolism of GSK2251052 in humans: a novel boron-containing antibiotic” (Drug Metab Dispos, 2013)", "key": {"Blood [1]": {"test_system": "Blood", "experiment": "Clearance in healthy human whole blood assessed as radioactivity at 1500 mg, iv infusion for 1 hr as single dose", "type": "ADME, organism-based", "conditions": "in vivo", "outline": "(§1)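 Six fasted healthy men received 1500 mg [14C]GSK2251052 as a 1-h i.v. infusion. Blood and plasma were sampled from predose to 336 h after infusion start. Radioactivity was counted by LSC; plasma below 870 ng eq/ml was reanalysed by accelerator MS, with predose background subtracted. Noncompartmental analysis used actual sampling times, linear-up/log-down trapezoids and CL = dose/AUC(0-∞).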"}, "Blood [2]": {"test_system": "Blood", "experiment": "Half life in healthy human whole blood assessed as radioactivity at 1500 mg, iv infusion for 1 hr as single dose", "type": "ADME, organism-based", "conditions": "in vivo", "outline": "(§2)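 Healthy men got a single 1500 mg [14C] dose by 1 h i.v. infusion. K2EDTA blood was sampled up to 336 h. Radioactivity in blood and plasma was measured by LSC, with AMS for plasma below LLQ. Parent and M3 were measured by LC/MS/MS (5–10,000 ng/ml range). Noncompartmental analysis used actual times, with t1/2 = ln2/λz and Tmax observed directly, timed from infusion start.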"}, "Blood [3]": {"test_system": "Blood", "experiment": "Tmax in healthy human whole blood assessed as radioactivity at 1500 mg, iv infusion for 1 hr as single dose", "type": "ADME, organism-based", "conditions": "in vivo", "outline": "as §2"}, "[4]": {"experiment": "Drug recovery in healthy human urine at 1500 mg, iv infusion for 1 hr as single dose after 96 hrs", "type": "ADME, organism-based", "conditions": "read-out: Drug recovery"}, "[5]": {"experiment": "Drug recovery in healthy human feces at 1500 mg, iv infusion for 1 hr as single dose after 168 hrs", "type": "ADME, organism-based", "conditions": "faeces, read-out: Drug recovery"}, "[6]": {"experiment": "Drug recovery in healthy human feces at 1500 mg, iv infusion for 1 hr as single dose after 216 hrs", "type": "ADME, organism-based", "conditions": "faeces, read-out: Drug recovery"}, "[7]": {"experiment": "Drug recovery in healthy human feces at 1500 mg, iv infusion for 1 hr as single dose after 240 hrs", "type": "ADME, organism-based", "conditions": "faeces, read-out: Drug recovery"}, "Plasma [8]": {"test_system": "Plasma", "experiment": "AUC (0 to t) in healthy human plasma assessed as radioactivity at 1500 mg, iv infusion for 1 hr as single dose", "type": "ADME, organism-based", "conditions": "in vivo", "outline": "as §1"}, "Plasma [9]": {"test_system": "Plasma", "experiment": "Cmax in healthy human plasma assessed as radioactivity at 1500 mg, iv infusion for 1 hr as single dose", "type": "ADME, organism-based", "set-up": "dose 1500 mg, route intravenous", "conditions": "in vivo", "outline": "as §1"}, "[10]": {"experiment": "Drug recovery in healthy human feces at 1500 mg, iv infusion for 1 hr as single dose after 336 hrs", "type": "ADME, organism-based", "conditions": "read-out: Drug recovery"}, "[11]": {"experiment": "Total drug recovery in healthy human at 1500 mg, iv infusion for 1 hr as single dose after 48 hrs", "type": "ADME, organism-based", "conditions": "in vivo, read-out: Drug recovery", "outline": "(§3)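 Six healthy adult males, fasted ≥10 h, got one 1500 mg [14C]GSK2251052 dose ([…], 0.56 MBq) as a constant-rate 1-h IV infusion in 0.9% NaCl. Urine was collected at 0–6, 6–12 and 12–24 h, then in 24-h blocks to 336 h; feces in 24-h blocks. Urine was counted directly by LSC; feces were homogenized and combusted in duplicate before LSC. Cumulative recovery is given as mean % of dose.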"}, "[12]": {"experiment": "Total drug recovery in healthy human at 1500 mg, iv infusion for 1 hr as single dose after 96 hrs", "type": "ADME, organism-based", "conditions": "in vivo, read-out: Drug recovery", "outline": "as §3"}, "[13]": {"experiment": "Total drug recovery in healthy human at 1500 mg, iv infusion for 1 hr as single dose after 120 hrs", "type": "ADME, organism-based", "conditions": "in vivo, read-out: Drug recovery"}, "[14]": {"experiment": "Total drug recovery in healthy human at 1500 mg, iv infusion for 1 hr as single dose after 168 hrs", "type": "ADME, organism-based", "conditions": "in vivo, read-out: Drug recovery"}, "[15]": {"experiment": "Total drug recovery in healthy human at 1500 mg, iv infusion for 1 hr as single dose after 288 hrs", "type": "ADME, organism-based", "conditions": "in vivo, read-out: Drug recovery", "outline": "as §3"}, "[16]": {"experiment": "Total drug recovery in healthy human at 1500 mg, iv infusion for 1 hr as single dose after 336 hrs", "type": "ADME, organism-based", "conditions": "in vivo, read-out: Drug recovery", "outline": "as §3"}, "Homo sapiens": {"test_system": "Homo sapiens", "experiment": "Toxicity in healthy human assessed as serious adverse events at 1500 mg, iv infusion for 1 hr as single dose", "type": "organism-based", "conditions": "in vivo", "outline": "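Single-center, open-label phase I study in six healthy adult males, fasted ≥10 h. Each got one 1500 mg [14C]GSK2251052 dose as a constant-rate 1-h IV infusion. Safety was monitored throughout, with follow-up for at least 336 h after dosing.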"}, "[17]": {"experiment": "Drug metabolism in healthy human urine assessed as 2-(2-amino-1-hydroxyethyl)-6-(3-hydroxypropoxy)phenol formation at 1500 mg, iv infusion for 1 hr as single dose by mass spectrometry", "type": "ADME, organism-based", "conditions": "in vivo", "outline": "(§4)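 Urine was collected through 336 h after a 1500 mg [14C] i.v. 1-h infusion to six men. Samples were pooled by weight (0–120 h per subject; 120–336 h composite) and centrifuged. Profiling used HPLC (Atlantis T3, ammonium acetate pH 4.5/methanol, 30°C) with fraction radioactivity counting. Identity came from Orbitrap positive-ion accurate mass. Values were given as % dose, corrected for recovery.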"}, "[18]": {"experiment": "Drug metabolism in healthy human urine assessed as (S)-3-(3-(acetamidomethyl)-1-hydroxy-1,3-dihydrobenzo[c][1,2]oxaborol-7-yloxy)propanoicacid formation at 1500 mg, iv infusion for 1 hr as single dose by mass spectrometry", "type": "ADME, organism-based", "conditions": "in vivo", "outline": "as §4"}, "[19]": {"experiment": "Drug recovery in healthy human urine assessed as total radioactivity at 1500 mg, iv infusion for 1 hr as single dose after 120 to 336 hrs by HPLC method", "type": "ADME, organism-based", "conditions": "in vivo, in the assay text read “0 to 120 hrs” for “120 to 336 hrs”", "outline": "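Urine pooled by weight per subject over 0–120 h; 120–336 h pools from all subjects combined into one composite. Centrifuged at ~21,000g, then supernatant profiled by HPLC (Atlantis T3, ammonium acetate pH 4.5/methanol, 30°C) with radiochemical detection plus MS identification. Results are % of dose, corrected for centrifugation recovery measured by triplicate LSC.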"}, "[20]": {"experiment": "Drug metabolism in cynomolgus monkey kidney S9 fraction assessed as (S)-3-(3-(aminomethyl)-1-hydroxy-1,3-dihydrobenzo[c][1,2]oxaborol-7-yloxy)propanoicacid formation at 50 to 500 uM after 3 hrs by liquid scintillation counting in presence of NADPH regeneration system", "type": "ADME, Macaca fascicularis", "conditions": "s9, 3 h"}, "Liver microsome [21]": {"test_system": "Liver microsome", "experiment": "Drug metabolism in human liver microsomes assessed as (S)-3-(3-(aminomethyl)-1-hydroxy-1,3-dihydrobenzo[c][1,2]oxaborol-7-yloxy)propanoicacid formation at 50 to 500 uM after 3 hrs by liquid scintillation counting in presence of NADPH regeneration system", "type": "ADME"}, "[22]": {"experiment": "Drug recovery in healthy human urine at 1500 mg, iv infusion for 1 hr as single dose after 264 hrs", "type": "ADME, organism-based", "conditions": "read-out: Drug recovery"}, "[23]": {"experiment": "Drug recovery in healthy human urine at 1500 mg, iv infusion for 1 hr as single dose after 288 hrs", "type": "ADME, organism-based", "conditions": "read-out: Drug recovery"}, "[24]": {"experiment": "Drug recovery in healthy human urine at 1500 mg, iv infusion for 1 hr as single dose after 312 hrs", "type": "ADME, organism-based", "conditions": "read-out: Drug recovery"}, "[25]": {"experiment": "Drug recovery in healthy human feces at 1500 mg, iv infusion for 1 hr as single dose after 96 hrs", "type": "ADME, organism-based", "conditions": "read-out: Drug recovery"}, "Liver microsome [26]": {"test_system": "Liver microsome", "experiment": "Drug metabolism in human liver microsomes assessed as (S)-3-(3-(aminomethyl)-1-hydroxy-1,3-dihydrobenzo[c][1,2]oxaborol-7-yloxy)propanoicacid formation at 50 to 500 uM after 3 hrs by liquid scintillation counting in presence of NAD+", "type": "ADME", "outline": "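[14C]GSK2251052 was incubated in triplicate for 1 or 3 h at 37°C with 4 mg/ml S9 (monkey liver, lung or kidney; human liver), liver cytosol or liver microsomes and 7.5 mM NAD+. Buffer was pyrophosphate at pH 7.4, 8.4 or 8.8. Controls lacked cofactor or enzyme. Reactions were quenched with acetonitrile, counted by LSC, and pooled for radio-HPLC.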"}}}
{"smiles": "Cl.N[14CH2][C@H]1OB(O)c2c(OCCCO)cccc21", "values": [{"measurement": "CL", "setting": "Blood [1]", "value": 7.79, "unit": "L/h"}, {"measurement": "t1/2", "setting": "Blood [2]", "value": 14.3, "unit": "h"}, {"measurement": "Tmax", "setting": "Blood [3]", "value": 0.917, "unit": "h"}, {"measurement": "dose excreted at 96 h", "setting": "[4]", "value": 81.1, "unit": "%"}, {"measurement": "dose excreted at 168 h", "setting": "[5]", "value": 7.6, "unit": "%"}, {"measurement": "dose excreted at 216 h", "setting": "[6]", "value": 7.6, "unit": "%"}, {"measurement": "dose excreted at 240 h", "setting": "[7]", "value": 7.6, "unit": "%"}, {"measurement": "AUCt", "setting": "Plasma [8]", "value": 191, "unit": "µg·h/mL"}, {"measurement": "Cmax", "setting": "Plasma [9]", "value": 24300, "unit": "ng/mL"}, {"measurement": "dose excreted at 336 h", "setting": "[10]", "value": 7.6, "unit": "%"}, {"measurement": "dose excreted at 48 h", "setting": "[11]", "value": 70.5, "unit": "%"}, {"measurement": "dose excreted at 96 h", "setting": "[12]", "value": 87.5, "unit": "%"}, {"measurement": "dose excreted at 120 h", "setting": "[13]", "value": 90.7, "unit": "%"}, {"measurement": "dose excreted at 168 h", "setting": "[14]", "value": 94, "unit": "%"}, {"measurement": "dose excreted at 288 h", "setting": "[15]", "value": 97.4, "unit": "%"}, {"measurement": "dose excreted at 336 h", "setting": "[16]", "value": 98.2, "unit": "%"}, {"measurement": "Activity", "setting": "Homo sapiens", "value": "Non-toxic"}, {"measurement": "Drug recovery", "setting": "[17]", "value": "metabolite_detected"}, {"measurement": "Drug recovery", "setting": "[18]", "value": "metabolite_detected"}, {"measurement": "Drug recovery", "setting": "[19]", "value": 83.1, "unit": "%"}, {"measurement": "Drug metabolism", "setting": "[20]", "value": "metabolite_not_detected"}, {"measurement": "Drug metabolism", "setting": "Liver microsome [21]", "value": "metabolite_not_detected"}, {"measurement": "dose excreted at 264 h", "setting": "[22]", "value": 89.3, "unit": "%"}, {"measurement": "dose excreted at 288 h", "setting": "[23]", "value": 89.8, "unit": "%"}, {"measurement": "dose excreted at 312 h", "setting": "[24]", "value": 90.2, "unit": "%"}, {"measurement": "dose excreted at 96 h", "setting": "[25]", "value": 6.4, "unit": "%"}, {"measurement": "Drug metabolism", "setting": "Liver microsome [26]", "value": "metabolite_not_detected"}]}
